The term Papp denotes the rate of passage across a membrane or cell layer, normalised by area and donor concentration. In general, IC50 refers to the concentration at which inhibition is half-maximal. Usually efflux ratio stands for a quotient of directional permeabilities that is used to spot active efflux.

Sequence of Cathepsin D (P07339 65-162 limits assumed): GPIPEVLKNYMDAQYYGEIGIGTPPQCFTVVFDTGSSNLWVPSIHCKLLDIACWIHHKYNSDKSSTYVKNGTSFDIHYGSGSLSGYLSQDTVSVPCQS
Sequence of Cathepsin D (P07339 169-412 limits assumed): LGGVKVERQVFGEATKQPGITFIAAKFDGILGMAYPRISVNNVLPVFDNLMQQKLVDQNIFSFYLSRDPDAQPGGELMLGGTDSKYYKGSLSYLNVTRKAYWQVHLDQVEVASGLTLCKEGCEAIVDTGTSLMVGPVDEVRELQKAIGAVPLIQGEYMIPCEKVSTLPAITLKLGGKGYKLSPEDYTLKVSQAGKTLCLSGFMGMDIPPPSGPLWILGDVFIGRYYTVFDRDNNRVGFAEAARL

In the first data set the test system is MDR1 (human). The data set is described as follows: Apparent permeability across MDCK cells expressing human MDR1 at 5 uM after 2 hrs by LC-MS analysis. The class given is ADME, cell-based, Canis lupus familiaris. Conditions: dog. The method, boiled down:
(§1)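 MDCK cells retrovirally transduced with human MDR1, seeded on transwells ≥3 days; bidirectional transport at 5 μM, 2 h, 37 °C, LC/MS quantitation. Papp = (dQ/dt)/(A·C0), A 0.11 cm2; ER = Papp B>A / Papp A>B. Means of at least three experiments.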
As to `CC(C)(CO)c1cccc(CN[C@H]2CS(=O)(=O)C[C@@H](Cc3cc(F)c(N)c(OC(C(F)(F)F)C(F)(F)F)c3)[C@@H]2O)c1`, the apparent permeability (Papp) at 2 h, 5 µM was determined as 12 ×10⁻⁶ cm/s.
For the compound `CC1(C)OCc2ccc(CN[C@H]3CS(=O)(=O)C[C@@H](Cc4cc(F)c(N)c(OC(C(F)(F)F)C(F)(F)F)c4)[C@@H]3O)cc21`, the apparent permeability coefficient (Papp) at 2 h, 5 µM was determined as 21 ×10⁻⁶ cm/s.
Regarding `CC(C)(C)c1ccnc(CN[C@H]2CS(=O)(=O)C[C@@H](Cc3cc(F)c(N)c(OC(C(F)(F)F)C(F)(F)F)c3)[C@@H]2O)c1`, the apparent permeability (Papp) at 2 h, 5 µM is 38 ×10⁻⁶ cm/s.
Still for that read-out and setting: the value for `CC(C)(O)c1cccc(CN[C@H]2CS(=O)(=O)C[C@@H](Cc3cc(F)c(N)c(OC(C(F)(F)F)C(F)(F)F)c3)[C@@H]2O)c1` was 11 ×10⁻⁶ cm/s; that for `CC(C)(C)Cn1cc(CN[C@H]2CS(=O)(=O)C[C@@H](Cc3cc(F)c(N)c(OC(C(F)(F)F)C(F)(F)F)c3)[C@@H]2O)cn1` was 16 ×10⁻⁶ cm/s; that for `Nc1c(F)cc(C[C@@H]2CS(=O)(=O)C[C@H](NCc3cccc(OC(F)(F)F)c3)[C@H]2O)cc1OC(C(F)(F)F)C(F)(F)F` was 12 ×10⁻⁶ cm/s.
On the same count and under the same terms, the value for `CC(C)(C)c1cccc(CN[C@H]2CS(=O)(=O)C[C@@H](Cc3ccc(N)c(OC(F)(F)F)c3)[C@@H]2O)c1` (racemic) was 15 ×10⁻⁶ cm/s.
As for `CCCN1CCC[C@@]12CCN([C@@H](C)C(=O)N[C@@H](Cc1ccccc1)[C@H](O)CNCc1cccc(C(C)C)c1)C2=O`, the Papp at 2 h, 5 µM came to 11 ×10⁻⁶ cm/s.

The next data set has as its target Cathepsin D (Homo sapiens, UniProt P07339). The data set is described as follows: Inhibition of human recombinant CatD using Mca-GKPILFFRLK(DNP)-dR-NH2 as substrate after 1 hr by fluorescence analysis.
Conditions: not given
In the case of `CC(C)(CO)c1cccc(CN[C@H]2CS(=O)(=O)C[C@@H](Cc3cc(F)c(N)c(OC(C(F)(F)F)C(F)(F)F)c3)[C@@H]2O)c1`, the IC50 stood at 600 nM.
For the compound `CC1(C)OCc2ccc(CN[C@H]3CS(=O)(=O)C[C@@H](Cc4cc(F)c(N)c(OC(C(F)(F)F)C(F)(F)F)c4)[C@@H]3O)cc21`, the IC50 turned out to be 1510 nM.
On the same count and under the same terms, the value for `CC(C)(C)c1ccnc(CN[C@H]2CS(=O)(=O)C[C@@H](Cc3cc(F)c(N)c(OC(C(F)(F)F)C(F)(F)F)c3)[C@@H]2O)c1` was 3070 nM.
`CC(C)(O)c1cccc(CN[C@H]2CS(=O)(=O)C[C@@H](Cc3cc(F)c(N)c(OC(C(F)(F)F)C(F)(F)F)c3)[C@@H]2O)c1`: the IC50 was found to be 1320 nM.
The same measure, in the same setting: the value for `CC(C)(C)Cn1cc(CN[C@H]2CS(=O)(=O)C[C@@H](Cc3cc(F)c(N)c(OC(C(F)(F)F)C(F)(F)F)c3)[C@@H]2O)cn1` was 2810 nM; that for `Nc1c(F)cc(C[C@@H]2CS(=O)(=O)C[C@H](NCc3cccc(OC(F)(F)F)c3)[C@H]2O)cc1OC(C(F)(F)F)C(F)(F)F` was 2530 nM; that for `CC(C)(C)c1cccc(CN[C@H]2CS(=O)(=O)C[C@@H](Cc3ccc(N)c(OC(F)(F)F)c3)[C@@H]2O)c1` (racemic) was 7990 nM.

A further data set deals with Cytochrome P450 3A4 (Homo sapiens, UniProt P08684). The data set can be described thus: Inhibition of CYP3A4. The class given is ADME.
Sequence of Cytochrome P450 3A4 (P08684 whole entry): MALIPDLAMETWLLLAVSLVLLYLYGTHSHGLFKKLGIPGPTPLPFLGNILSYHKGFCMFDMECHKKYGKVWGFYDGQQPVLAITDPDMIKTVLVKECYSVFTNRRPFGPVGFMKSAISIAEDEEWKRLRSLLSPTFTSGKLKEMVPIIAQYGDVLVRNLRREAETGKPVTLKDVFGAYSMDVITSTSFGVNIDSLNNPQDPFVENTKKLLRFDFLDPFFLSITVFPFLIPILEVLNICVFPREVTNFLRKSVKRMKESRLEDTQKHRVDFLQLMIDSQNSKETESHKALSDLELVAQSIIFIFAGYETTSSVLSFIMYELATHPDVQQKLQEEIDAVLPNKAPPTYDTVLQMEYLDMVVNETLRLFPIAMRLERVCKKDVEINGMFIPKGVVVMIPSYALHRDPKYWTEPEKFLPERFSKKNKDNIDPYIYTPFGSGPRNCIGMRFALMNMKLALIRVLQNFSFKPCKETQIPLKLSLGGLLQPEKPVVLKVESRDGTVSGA
Conditions: not given
Take `CC(C)(CO)c1cccc(CN[C@H]2CS(=O)(=O)C[C@@H](Cc3cc(F)c(N)c(OC(C(F)(F)F)C(F)(F)F)c3)[C@@H]2O)c1`: the IC50 came out at 800 nM.
The same measure, in the same setting: the value for `CC1(C)OCc2ccc(CN[C@H]3CS(=O)(=O)C[C@@H](Cc4cc(F)c(N)c(OC(C(F)(F)F)C(F)(F)F)c4)[C@@H]3O)cc21` was 700 nM.
On the same count and under the same terms, in the case of `CC(C)(C)c1ccnc(CN[C@H]2CS(=O)(=O)C[C@@H](Cc3cc(F)c(N)c(OC(C(F)(F)F)C(F)(F)F)c3)[C@@H]2O)c1` it was 400 nM; in that of `CC(C)(O)c1cccc(CN[C@H]2CS(=O)(=O)C[C@@H](Cc3cc(F)c(N)c(OC(C(F)(F)F)C(F)(F)F)c3)[C@@H]2O)c1`, 2100 nM.
Same read-out and setting: in the case of `CC(C)(C)Cn1cc(CN[C@H]2CS(=O)(=O)C[C@@H](Cc3cc(F)c(N)c(OC(C(F)(F)F)C(F)(F)F)c3)[C@@H]2O)cn1` it was 6700 nM; in that of `Nc1c(F)cc(C[C@@H]2CS(=O)(=O)C[C@H](NCc3cccc(OC(F)(F)F)c3)[C@H]2O)cc1OC(C(F)(F)F)C(F)(F)F`, 9200 nM.

Another data set concerns MDR1 (human). The data set is described as follows: Efflux ratio of permeability from basolateral to apical over apical to basolateral side of MDCK cells expressing human MDR1 at 5 uM after 2 hrs by LC/MS analysis. The class given is ADME, cell-based, Canis lupus familiaris. The settings on record: dog. The method, boiled down: as §1
For the compound `CC(C)(CO)c1cccc(CN[C@H]2CS(=O)(=O)C[C@@H](Cc3cc(F)c(N)c(OC(C(F)(F)F)C(F)(F)F)c3)[C@@H]2O)c1`, the efflux ratio at 2 h, 5 µM came out at 35.
For the compound `CC(C)(C)c1ccnc(CN[C@H]2CS(=O)(=O)C[C@@H](Cc3cc(F)c(N)c(OC(C(F)(F)F)C(F)(F)F)c3)[C@@H]2O)c1`, the efflux ratio at 2 h, 5 µM was 17.
Still for that read-out and setting: the value for `CC(C)(O)c1cccc(CN[C@H]2CS(=O)(=O)C[C@@H](Cc3cc(F)c(N)c(OC(C(F)(F)F)C(F)(F)F)c3)[C@@H]2O)c1` was 30; that for `CC(C)(C)Cn1cc(CN[C@H]2CS(=O)(=O)C[C@@H](Cc3cc(F)c(N)c(OC(C(F)(F)F)C(F)(F)F)c3)[C@@H]2O)cn1` was 46; that for `Nc1c(F)cc(C[C@@H]2CS(=O)(=O)C[C@H](NCc3cccc(OC(F)(F)F)c3)[C@H]2O)cc1OC(C(F)(F)F)C(F)(F)F` was 6.
For the compound `CC(C)(C)c1cccc(CN[C@H]2CS(=O)(=O)C[C@@H](Cc3ccc(N)c(OC(F)(F)F)c3)[C@@H]2O)c1` (racemic), the efflux ratio at 2 h, 5 µM stood at 2.
Still for that read-out and setting: in the case of `CCCN1CCC[C@@]12CCN([C@@H](C)C(=O)N[C@@H](Cc1ccccc1)[C@H](O)CNCc1cccc(C(C)C)c1)C2=O` it was 23.

The target in another data set is T1, Beta-secretase 1 (Homo sapiens, UniProt P56817). The data set can be described thus: Inhibition of human BACE-1 mediated amyloid beta 40 release in Chinese hamster CHO cells expressing human wild-type APP.
T1 sequence (P56817 whole entry): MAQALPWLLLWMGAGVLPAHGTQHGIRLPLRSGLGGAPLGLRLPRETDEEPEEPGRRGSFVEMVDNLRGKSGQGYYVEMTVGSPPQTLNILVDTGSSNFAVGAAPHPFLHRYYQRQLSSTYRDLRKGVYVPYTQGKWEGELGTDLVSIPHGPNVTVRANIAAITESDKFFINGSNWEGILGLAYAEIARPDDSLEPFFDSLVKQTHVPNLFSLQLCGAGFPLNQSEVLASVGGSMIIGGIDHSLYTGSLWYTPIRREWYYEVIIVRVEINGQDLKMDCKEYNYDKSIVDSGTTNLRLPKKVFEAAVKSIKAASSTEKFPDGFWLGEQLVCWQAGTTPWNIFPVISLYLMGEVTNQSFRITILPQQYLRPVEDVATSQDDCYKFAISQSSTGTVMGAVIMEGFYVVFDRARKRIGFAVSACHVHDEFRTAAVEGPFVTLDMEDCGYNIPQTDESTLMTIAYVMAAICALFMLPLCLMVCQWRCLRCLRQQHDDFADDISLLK
Conditions: not given
In turn, `CCCN1CCC[C@@]12CCN([C@@H](C)C(=O)N[C@@H](Cc1ccccc1)[C@H](O)CNCc1cccc(C(C)C)c1)C2=O` came in with an IC50 of 10 nM.

A further data set has as its target T1, Beta-secretase 1.
Test: not given
Conditions: not given
As for `CC(C)(CO)c1cccc(CN[C@H]2CS(=O)(=O)C[C@@H](Cc3cc(F)c(N)c(OC(C(F)(F)F)C(F)(F)F)c3)[C@@H]2O)c1`, the half-inhibitory concentration (IC50) stood at 2 nM.
Still for that read-out and setting: in the case of `CC(C)(C)c1ccnc(CN[C@H]2CS(=O)(=O)C[C@@H](Cc3cc(F)c(N)c(OC(C(F)(F)F)C(F)(F)F)c3)[C@@H]2O)c1` it was 68 nM; in that of `CC(C)(O)c1cccc(CN[C@H]2CS(=O)(=O)C[C@@H](Cc3cc(F)c(N)c(OC(C(F)(F)F)C(F)(F)F)c3)[C@@H]2O)c1`, 2 nM.
Compound `CC(C)(C)Cn1cc(CN[C@H]2CS(=O)(=O)C[C@@H](Cc3cc(F)c(N)c(OC(C(F)(F)F)C(F)(F)F)c3)[C@@H]2O)cn1` gave an IC50 of 36 nM.
On the same count and under the same terms, the value for `Nc1c(F)cc(C[C@@H]2CS(=O)(=O)C[C@H](NCc3cccc(OC(F)(F)F)c3)[C@H]2O)cc1OC(C(F)(F)F)C(F)(F)F` was 44 nM; that for `CC(C)(C)c1cccc(CN[C@H]2CS(=O)(=O)C[C@@H](Cc3ccc(N)c(OC(F)(F)F)c3)[C@@H]2O)c1` (racemic) was 130 nM.
